Experimental data reported in article PMC4349556 (Journal of pharmaceutical sciences, 2014).

Assays:
[1] = Drug incorporation efficiency into lipid-drug nanoparticles; assay type: physicochemical; conditions: for Drug incorporation (% total): anti-HIV drug combination LNPs (ATV+RTV+TFV) used in primates, preclinical scale; for Incorporation efficiency (%): DSPC:DSPE-mPEG2000 8:2, mean ± SD of 4
Summary of the method: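 Film rehydrated in 0.9% NaCl with 20 mM sodium bicarbonate (pH 7.4) at 60°C for 2 h, then sonicated or homogenized. 50 μL aliquot dialyzed (MWCO 6,000-8,000) against 1,000 mL pH 7.4 buffer; drug quantified by HPLC/MS/MS. Efficiency = incorporated/total loaded ×100%.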

[2] = DPH fluorescence anisotropy: membrane fluidity and phase transition temperature; assay type: physicochemical; conditions: lipid-to-drug molar ratio 8:1
[3] = Plasma time course of anti-HIV drug combination lipid nanoparticles in primates; conditions: male, Macaca nemestrina (macaque), in vivo, sc
[4] = Hydration of drug in buffer in the absence of lipids; assay type: physicochemical; conditions: after solvent removal and hydration in buffer
[5] = 12 HIV infected patients, prospective clinical study; cited from earlier work

SMILES	Drug incorporation (% total) [1] [%]	Incorporation efficiency (%) ([1]; lipid : drug 5 : 1 (mol/mol))	Incorporation efficiency (%) ([1]; lipid : drug 8 : 1 (mol/mol))	Incorporation efficiency (%) ([1]; lipid : drug 20 : 1 (mol/mol))	Incorporation efficiency ([1]; range over lipid-to-drug molar ratios 5:1, 8:1 and 20:1)	Effect on DPH polarization / membrane order versus drug-free lipid control [2]	AUC fraction (% total) 8-168 h [3] [%]	Behaviour in the absence of lipids in the mixture [4]	Lymph node intracellular drug levels lower than those in blood [5] [%]	Reduction of Tc versus control LNPs [2] [°C]
COC(=O)N[C@H](C(=O)N[C@@H](Cc1ccccc1)[C@@H](O)CN(Cc1ccc(-c2ccccn2)cc1)NC(=O)[C@@H](NC(=O)OC)C(C)(C)C)C(C)(C)C [Atazanavir (ATV), Atazanavir]	85.5 ± 8.2	96.5 ± 2.6	96.2 ± 3.8	97.4 ± 1.8	96.2-97.4%	less influence on the membrane order	95.3	formed precipitates	≤ 99	
CC(C)c1nc(CN(C)C(=O)N[C@H](C(=O)N[C@@H](Cc2ccccc2)C[C@H](O)[C@H](Cc2ccccc2)NC(=O)OCc2cncs2)C(C)C)cs1 [Ritonavir (RTV), ritonavir]							80.4			
C[C@H](Cn1cnc2c(N)ncnc21)OCP(=O)(O)O [Tenofovir (TFV), tenofovir]	6.1 ± 0.8						97.4			
CC(C)CN(C[C@@H](O)[C@H](Cc1ccccc1)NC(=O)O[C@H]1CO[C@H]2OCC[C@H]21)S(=O)(=O)c1ccc(N)cc1 [Darunavir (DRV), Darunavir]						decreased the polarization of DPH		formed precipitates		1.6
